Measurements as given in ChEMBL document CHEMBL1125616, “Perfluorinated analogues of poison ivy allergens. Synthesis and skin tolerogenic activity in mice” (1991).

Tests used:
[1] = organism: Mus musculus; assay: Mice was pretreated with 15.6 mmol (100 uL) on shaved abdomen in group III on Day 0
[2] = organism: Mus musculus; assay: Increase in ear thickness was determined in mice after 48 hr of application of compound at a concentration of 1.56 mmol to right ear; format: functional
How it was run: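 Cross-reaction test in female BALB/c mice aged 6–7 weeks. Mice were sensitized on day 0 on the shaved lower abdomen with 15.6 mmol in acetone/olive oil 4:1 (100 μL). Four days later groups of 8 were challenged on the dorsal right ear with 1.56 mmol (25 μL). Ear thickness was measured by micrometer, and the increase taken at 48 h after challenge.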

[3] = organism: Mus musculus; assay: Ear thickness increase measured at 48 hr after challenge in group II on Day 10; format: functional
How it was run: (§1)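 Female BALB/c mice aged 6–7 weeks, 8 per group. On day 0 each mouse was pretreated epicutaneously on the shaved abdomen with 15.6 mmol in acetone/olive oil 4:1 (100 μL). The same dose was given on day 4 to sensitize. On day 8 the dorsal right ear was challenged with 1.56 mmol in acetone:olive oil (25 μL). Ear thickness was read by micrometer on days 9–12, and the increase taken at 48 h after challenge.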

[4] = organism: Mus musculus; assay: A challenge dose of 1.56 mmol (25 uL) was applied to right ear in group III on Day 8; format: functional
How it was run: as §1

[5] = organism: Mus musculus; assay: Mice was sensitized with 15.6 mmol (100 uL) on shaved abdomen in group II on Day 4
[6] = organism: Mus musculus; assay: A challenge dose of 1.56 mmol (25 uL) was applied to right ear in group II; format: functional
How it was run: as §1

[7] = organism: Mus musculus; assay: Ear thickness increase measured at 48 hr after challenge in group III on Day 10; format: functional
How it was run: as §1

[8] = organism: Mus musculus; assay: Mice was pretreated with 15.6 mmol (100 uL) on shaved abdomen in group II on Day 0
[9] = organism: Mus musculus; assay: Mice was sensitized with 15.6 mmol (100 uL) on shaved abdomen in group III on Day 4

Row | Structure (SMILES) | Tolerance [1] | Ear thickness [2] | Ear thickness [3] | Tolerance [4] | Tolerance [5] | Tolerance [6] | Ear thickness [7] | Tolerance [8] | Tolerance [9]
1 | Oc1cccc(CCCCCCCCCCCC(F)(F)C(F)(F)C(F)(F)C(F)(F)F)c1O | 9 | 162 µm | 26 µm | 9 | 10 | 10 | 15 µm | 9 | 9
2 | CCCCCCCCCCCCCCCc1cccc(O)c1O |  | 68.5 µm |  |  |  |  |  |  | 
3 | Oc1cccc(CCCCCC(F)(F)C(F)(F)C(F)(F)C(F)(F)C(F)(F)C(F)(F)F)c1O |  | 142 µm |  |  |  |  |  |  | 
